Measurements taken from ChEMBL document CHEMBL4823248, “Pyrazole Agonist of the Apelin Receptor Improves Symptoms of Metabolic Syndrome in Mice” (J Med Chem, 2021).

What was measured:
Apelin receptor [1] = target: T1, Apelin receptor (Homo sapiens, UniProt P35414); assay: Agonist activity at human AGTRL1 expressed in CHO-K1 cells assessed as induction of beta-arrestin 2 recruitment incubated for 90 mins by PathHunter assay; type: functional, cell-based
T1 sequence (P35414 whole entry): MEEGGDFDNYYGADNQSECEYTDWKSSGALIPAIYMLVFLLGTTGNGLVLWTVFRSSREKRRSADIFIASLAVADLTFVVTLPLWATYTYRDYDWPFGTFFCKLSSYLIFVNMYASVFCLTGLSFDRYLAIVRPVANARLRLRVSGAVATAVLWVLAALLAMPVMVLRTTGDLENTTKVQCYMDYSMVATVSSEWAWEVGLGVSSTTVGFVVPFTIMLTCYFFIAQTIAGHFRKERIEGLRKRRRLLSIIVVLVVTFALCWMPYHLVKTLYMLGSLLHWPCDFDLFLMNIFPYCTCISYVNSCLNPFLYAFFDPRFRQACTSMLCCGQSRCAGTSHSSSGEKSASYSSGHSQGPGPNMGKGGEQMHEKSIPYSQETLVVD

Apelin receptor [2] = target: T1, Apelin receptor; assay: Agonist activity at human APJ receptor expressed in CHO cells assessed as inhibition of forskolin-induced cAMP accumulation measured after 30 mins by TR-FRET assay
[3] = Intrinsic clearance in human pooled liver microsomes at 1 uM incubated up to 120 mins in presence of NADPH by LC-MS analysis; type: ADME, Microsome; settings: read-out: CLH
[4] = Half life in human pooled liver microsomes at 1 uM incubated up to 120 mins in presence of NADPH by LC-MS analysis; type: ADME, Microsome
[5] = Half life in CD-1 mouse plasma at 15 mg/kg, ip measured up to 24 hrs by LC-MS/MS analysis; type: ADME, organism-based
In short: (§1)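 Male CD-1 mice, about 10 weeks old, acclimated 72 h. Single 15 mg/kg IP dose formulated in modified citrate buffer (pH 6). Animals sacrificed at 0.5, 1, 2, 4, 8 and 24 h to collect plasma and brain samples. Cmax, AUC_all, CL and T1/2 determined.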

[6] = Cmax in CD-1 mouse plasma at 15 mg/kg, ip measured up to 24 hrs by LC-MS/MS analysis; type: ADME, organism-based; design: route intraperitoneal, dose 15 mg/kg, time <=24; in short: as §1
[7] = AUC in CD-1 mouse brain at 15 mg/kg, ip measured up to 24 hrs by LC-MS/MS analysis; type: ADME, organism-based; design: route intraperitoneal, dose 15 mg/kg, time <=24; in short: as §1
[8] = target: T2, Type-1 angiotensin II receptor (Homo sapiens, UniProt P30556); assay: Agonist activity at Galphaq16-fused human AGTR1 expressed in CHO cells assessed as stimulation of Ca2+ mobilization incubated for 1 hr by Calcium 5-dye based fluorescence based assay; type: functional, cell-based
T2 sequence (P30556 whole entry): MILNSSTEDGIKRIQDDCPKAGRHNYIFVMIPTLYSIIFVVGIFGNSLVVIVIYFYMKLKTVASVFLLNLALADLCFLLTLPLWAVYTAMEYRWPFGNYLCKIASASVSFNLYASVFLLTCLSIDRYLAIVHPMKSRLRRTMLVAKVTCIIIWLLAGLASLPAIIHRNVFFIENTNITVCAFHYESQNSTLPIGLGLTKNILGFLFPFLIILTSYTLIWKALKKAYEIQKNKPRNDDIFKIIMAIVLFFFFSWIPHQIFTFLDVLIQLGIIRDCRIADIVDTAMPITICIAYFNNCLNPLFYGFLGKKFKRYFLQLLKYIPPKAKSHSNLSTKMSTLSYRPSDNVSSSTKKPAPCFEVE
In short: (§2)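 CHO cells stably co-expressing Gαq16 with mouse APJ or human AGTR1; 20,000 hAGTR1 cells per well, plated 24 h at 37 °C. Loaded 1 h at 37 °C with Calcium 5 dye in HBSS buffer with 20 mM HEPES, 1% BSA, 10 μM probenecid, 1% DMSO final. Stimulated with compounds at various concentrations; fluorescence read on FLIPR Tetra. Duplicate, 2−3 runs.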

Apelin receptor [9] = target: T3, Apelin receptor (Mus musculus, UniProt Q9WV08); assay: Agonist activity at Galphaq16-fused mouse APJ receptor expressed in CHO cells assessed as stimulation of Ca2+ mobilization incubated for 1 hr by Calcium 5-dye based fluorescence based assay; type: cell-based; in short: as §2
T3 sequence (Q9WV08 whole entry): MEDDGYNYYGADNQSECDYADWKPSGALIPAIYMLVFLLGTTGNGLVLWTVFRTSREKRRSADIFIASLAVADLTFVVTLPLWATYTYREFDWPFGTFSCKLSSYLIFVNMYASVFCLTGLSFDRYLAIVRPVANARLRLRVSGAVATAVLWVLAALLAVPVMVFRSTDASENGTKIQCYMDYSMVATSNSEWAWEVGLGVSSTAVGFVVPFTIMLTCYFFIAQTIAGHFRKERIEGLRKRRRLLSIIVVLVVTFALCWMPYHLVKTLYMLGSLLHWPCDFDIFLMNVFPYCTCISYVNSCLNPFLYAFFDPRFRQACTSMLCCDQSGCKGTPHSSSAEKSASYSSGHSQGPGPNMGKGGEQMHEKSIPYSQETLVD

[10] = Clearance in CD-1 mouse plasma at 15 mg/kg, ip measured up to 24 hrs by LC-MS/MS analysis; type: ADME, organism-based; in short: as §1
[11] = Cmax in CD-1 mouse brain at 15 mg/kg, ip measured up to 24 hrs by LC-MS/MS analysis; type: ADME, organism-based; design: route intraperitoneal, dose 15 mg/kg, time <=24; in short: as §1
hERG (KCNH2) = hERG (KCNH2) (Homo sapiens, UniProt Q12809); assay: Displacement of [3H]astemizole from human ERG at 10 uM measured after 60 mins by scintillation counter method relative to control; settings: probe [3H]astemizole
In short: (§3)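 Competition binding using 4 μg hERG-expressing membranes with ~3 nM [3H]astemizole for 60 min in pH 7.4 HEPES buffer with 0.1% BSA. Terminated by filtration onto polyethyleneimine-soaked GF/B filters, washed with ice-cold buffer, and counted with scintillant. At least two runs in duplicate.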

[12] = Kinetic solubility of the compound in pH 7.4 PBS buffer measured after 2 hrs by LC-MS/MS analysis; type: physicochemical; settings: read-out: Kinetic_solubility
In short: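 20 mM DMSO stock diluted into PBS pH 7.4 to a targeted 400 μM. Agitated 2 h at room temperature, filtered through 1 μm glass fiber, and eluate diluted 400-fold in acetonitrile/water (1:1) for analysis.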

[13] = target: Voltage-gated inwardly rectifying potassium channel KCNH2 (Homo sapiens, UniProt Q12809); assay: Displacement of [3H]astemizole from human ERG at 10 uM measured after 60 mins by scintillation counter method; settings: 1 h; in short: as §3
[14] = AUC in CD-1 mouse plasma at 15 mg/kg, ip measured up to 24 hrs by LC-MS/MS analysis; type: ADME, organism-based; design: route intraperitoneal, dose 15 mg/kg, time <=24; in short: as §1
[15] = Protein binding in human plasma at 10 uM measured after 4 hrs by LC-MS/MS analysis; type: ADME, cell-free; settings: read-out: PPB (converted)
In short: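 Human plasma spiked at 10 μM, dialyzed against phosphate/NaCl buffer by rapid equilibrium dialysis for 4 h at 37 °C with shaking at 100 rpm. Samples matrix-matched, protein precipitated with cold acetonitrile/formic acid, and analyzed by LC−MS/MS. Three independent samples.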

[16] = Half life in CD-1 mouse brain at 15 mg/kg, ip measured up to 24 hrs by LC-MS/MS analysis; type: ADME, organism-based; in short: as §1

Sequence of hERG (KCNH2) (Q12809 whole entry): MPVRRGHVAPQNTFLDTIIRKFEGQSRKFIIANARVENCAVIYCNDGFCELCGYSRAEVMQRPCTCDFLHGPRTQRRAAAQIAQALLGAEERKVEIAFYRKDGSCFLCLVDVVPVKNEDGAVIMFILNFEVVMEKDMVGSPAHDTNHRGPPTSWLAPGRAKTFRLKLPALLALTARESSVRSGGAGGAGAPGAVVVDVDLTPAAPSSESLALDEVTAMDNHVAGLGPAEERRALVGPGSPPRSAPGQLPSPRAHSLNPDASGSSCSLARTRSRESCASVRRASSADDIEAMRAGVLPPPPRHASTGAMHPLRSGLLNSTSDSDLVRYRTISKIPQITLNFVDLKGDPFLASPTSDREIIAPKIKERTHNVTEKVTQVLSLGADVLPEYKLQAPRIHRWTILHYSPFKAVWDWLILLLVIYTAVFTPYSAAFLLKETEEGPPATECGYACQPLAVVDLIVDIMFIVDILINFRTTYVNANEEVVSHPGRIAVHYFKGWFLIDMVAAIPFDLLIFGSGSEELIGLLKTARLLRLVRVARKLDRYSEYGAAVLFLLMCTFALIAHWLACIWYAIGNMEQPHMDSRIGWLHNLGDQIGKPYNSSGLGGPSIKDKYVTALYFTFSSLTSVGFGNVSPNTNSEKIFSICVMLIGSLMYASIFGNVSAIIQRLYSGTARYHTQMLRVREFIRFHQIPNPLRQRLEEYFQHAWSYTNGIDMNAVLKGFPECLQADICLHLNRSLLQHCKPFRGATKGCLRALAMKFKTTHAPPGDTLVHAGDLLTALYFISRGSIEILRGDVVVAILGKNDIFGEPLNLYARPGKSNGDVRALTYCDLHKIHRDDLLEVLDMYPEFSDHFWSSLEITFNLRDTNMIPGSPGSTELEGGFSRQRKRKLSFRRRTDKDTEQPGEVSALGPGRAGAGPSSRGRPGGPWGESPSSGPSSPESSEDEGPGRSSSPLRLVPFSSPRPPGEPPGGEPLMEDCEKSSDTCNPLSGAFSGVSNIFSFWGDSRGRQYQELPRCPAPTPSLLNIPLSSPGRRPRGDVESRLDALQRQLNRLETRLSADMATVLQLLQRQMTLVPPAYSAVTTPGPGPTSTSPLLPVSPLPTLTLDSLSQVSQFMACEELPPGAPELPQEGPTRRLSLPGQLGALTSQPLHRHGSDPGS
Sequence of Voltage-gated inwardly rectifying potassium channel KCNH2 (Q12809 whole entry): as above

Row | SMILES | EC50 (Apelin receptor [1]) | EC50 (Apelin receptor [2]) | CLint scaled at 1 µM [3] | half-life at 1 µM [4] | also measured
1 | COc1cccc(OC)c1-c1cc(C(=O)N[C@@H](CCN2CCCCC2)CC(=O)N(C)c2nccs2)nn1C1CCCC1 | 14 nM | 5 nM | 33.4 mL/min/kg | 37 min | 
2 | COc1cccc(OC)c1-c1cc(C(=O)N[C@@H](CCN2CCCCC2)CC(=O)NC2CCC2)nn1C1CCCC1.Cl |  |  | 20 mL/min/kg | 62 min | half-life [5]: 162 min; Cmax [6]: 1580 ng/mL; AUC at 24 h [7]: 1080 ng·h/mL; EC50 [8]: > 10000 nM; EC50 (Apelin receptor [9]): 22 nM; CL/F [10]: 83 mL/min/kg; Cmax [11]: 103 ng/mL; inhibition at 1 h, 10 µM (hERG (KCNH2)): < 50%; solubility kinetic at 2 h [12]: 192 µM; inhibition (INH) [13]: Not Active; AUC at 24 h [14]: 3000 ng·h/mL; fraction unbound at 4 h, 10 µM [15]: 0.09; half-life [16]: 804 min
3 | COc1cccc(OC)c1-c1cc(C(=O)N[C@@H](CCN2C(C)CCCC2C)CC(=O)NC2CCC2)nn1C1CCCC1.Cl (some centres undefined) | 459 nM | 33 nM | 23.9 mL/min/kg | 52 min | 
4 | CC(C)NCC(O)COc1cccc2ccccc12 (centres undefined) [PROPRANOLOL] |  |  |  |  | fraction unbound at 4 h, 10 µM [15]: 0.39
5 | COc1cccc(OC)c1-c1cc(C(=O)N[C@@H](CCN2CCOCC2)CC(=O)NC2CCC2)nn1C1CCCC1.Cl | 1350 nM | 237 nM | 73.1 mL/min/kg | 17 min | 

Continued, in another order:

Row | EC50 (Apelin receptor [1]) | EC50 (Apelin receptor [2]) | CLint scaled at 1 µM [3] | half-life at 1 µM [4] | SMILES | also measured
6 | 523 nM | 134 nM | 37.8 mL/min/kg | 33 min | COc1cccc(OC)c1-c1cc(C(=O)N[C@@H](CCN2CCCCC2)Cc2nnc[nH]2)nn1C1CCCC1 | 
7 | 326 nM | 105 nM | 33.3 mL/min/kg | 37 min | COc1cccc(OC)c1-c1cc(C(=O)N[C@@H](CCN2CCCCC2)CC(=O)N(C)C2CCC2)nn1C1CCCC1 | 
8 |  |  | 32.4 mL/min/kg | 38 min | COc1cccc(OC)c1-c1cc(C(=O)N[C@@H](CCN2CCCCC2)CC(=O)NC2CC(F)(F)C2)nn1C1CCCC1 | 
9 |  |  | 25.8 mL/min/kg | 24.2 min | COc1cccc(OC)c1-c1cc(C(=O)N[C@@H](CCN2CCCCC2)CC(=O)Nc2nnn[nH]2)nn1C1CCCC1 | 
10 |  | 1 nM | 46.7 mL/min/kg | 27 min | COc1cccc(OC)c1-c1cc(C(=O)N[C@@H](CCN2CCCCC2)CC(=O)Nc2nccs2)nn1C1CCCC1 | 
11 | > 10000 nM | 2410 nM |  |  | COCCN(C)C(=O)C[C@H](CCN1CCCCC1)NC(=O)c1cc(-c2c(OC)cccc2OC)n(C2CCCC2)n1 | 
12 | 159 nM | 8 nM | 32.4 mL/min/kg | 38 min | COc1cccc(OC)c1-c1cc(C(=O)N[C@@H](CCN2CCCCCC2)CC(=O)NC2CCC2)nn1C1CCCC1.Cl | 
